# Compound activity from PubChem.
# T cruzi growth-1 = blocks T. cruzi growth in NIH3T3 culture | T. cruzi beta-gal in NIH3T3, GalScreen luminescence, 90 h | inhibition, % at 8.34 µM | hit rate 5.9% among 77,000;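 active means mean inhibition above about 93%, with at least 55% of replicates each passing it, limit read from the data, passing the limit was not always enough; inconclusive means only one of those two conditions holds; inactive means neither condition holds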
# Pf Dd2 growth = blocks growth of Plasmodium falciparum Dd2 parasites; activity change, % at 10 µM; hit rate 2.3% among 94,000; AID 1159554; P. falciparum Dd2 growth, SYBR Green, 72 h; stronger effect = lower value; in the data active means activity change below about -80%; inconclusive means no clear call, values can overlap the other calls
# KDM4C inh = inhibitors of human demethylase GASC-1 KDM4C; Q9H3R0; GST-KDM4C 2-372, H3K9me3 peptide, LANCE TR-FRET; inhibition, % at 12.5 µM; hit rate 0.15% among 96,000; AID 720574;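 active means mean replicate inhibition above about 25%, with at least 55% of replicates also reaching it, limit read from the data, passing the limit was not always enough; inconclusive means only one of those two conditions met; inactive means neither condition met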
# Target sequence (Q9H3R0 2-372 limits assumed): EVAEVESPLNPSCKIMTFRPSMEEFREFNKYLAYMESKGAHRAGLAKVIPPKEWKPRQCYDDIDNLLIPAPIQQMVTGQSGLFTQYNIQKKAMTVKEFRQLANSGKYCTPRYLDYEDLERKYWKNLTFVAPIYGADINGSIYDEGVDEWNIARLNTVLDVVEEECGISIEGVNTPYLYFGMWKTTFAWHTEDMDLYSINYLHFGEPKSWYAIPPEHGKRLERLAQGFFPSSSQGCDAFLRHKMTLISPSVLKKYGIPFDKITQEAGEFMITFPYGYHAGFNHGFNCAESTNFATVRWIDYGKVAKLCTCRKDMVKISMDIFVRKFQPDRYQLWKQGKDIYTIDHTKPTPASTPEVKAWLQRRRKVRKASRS
#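 System – N-terminal GST-fused human GASC-1 (KDM4C) fragment, residues 2-372 · Input – enzyme final amount 10 nM · Technique – LANCE TR-FRET, Eu antibody, ULight-streptavidin, EDTA, ex 340 nm, em 618/671 nm · Medium – HEPES buffer, pH 7.5, plus ascorbate · Incubation – enzyme reaction 30 min, then detection 60 min, both room temperature · Reagent – H3K9me3 peptide with Fe(II)/2OG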
# IDH1 mut inh = blocks human IDH1 R132H reductase activity | hit rate 0.18% among 70,000 | O75874 | inhibition, % at 10 µM | diaphorase/resazurin fluorescence, 60 min | AID 624101; in the data active means inhibition above about 34%; inconclusive means no clear call, values can overlap the other calls; inactive means below about 11%;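 further: 0% = DMSO and 100% = no enzyme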
# T cruzi growth-2 = blocks T. cruzi growth in NIH3T3 host cells; shares compounds with T cruzi growth-1; T. cruzi beta-gal in NIH3T3, GalScreen luminescence, 90 h; inhibition, % at 8.35 µM; hit rate 72% among 5,600;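 active means mean replicate inhibition above about 95% and at least 55% of replicates individually reaching it, limit read from the data; inconclusive means only one of the two criteria is met; inactive means neither criterion is met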
# T cruzi growth-3 = inhibitors of T. cruzi proliferation; inhibition, % at 2.09 µM; T. cruzi beta-gal in NIH3T3, GalScreen luminescence, 90 h; shares compounds with T cruzi growth-1; hit rate 21% among 5,600;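 active means mean inhibition above about 95%, with at least 55% of replicates also reaching it, limit read from the data; inconclusive means meets just one of the two conditions; inactive means meets neither condition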;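 further: plate controls were neutral control median for no effect and positive control median for full effect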
# 3T3 cytotox = NIH/3T3 (mouse) viability loss | shares compounds with T cruzi growth-1 | NIH/3T3 viability, CellTiter-Glo ATP luminescence, 90 h | cytotoxicity (signal decrease), % at 8.35 µM | hit rate 14% among 5,600 | AID 651742;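 active means mean signal decrease across replicates above about 35% based on untreated-well scatter, with enough replicates individually passing, limit read from the data; inconclusive means no rule stated though some were filed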;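 further: 0% = median of neutral control wells and 100% = median of positive control wells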
# NIH3T3 tox 2 = kills mouse NIH/3T3 fibroblasts. shares compounds with T cruzi growth-1. hit rate 56% among 5,600. NIH/3T3 viability, CellTiter-Glo ATP luminescence, 90 h. inhibition, % at 24.9 µM;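 active means mean loss of cell viability signal at or above a set limit, and enough replicates individually reaching it; inconclusive means meets only the mean limit or only the replicate share; inactive means meets neither condition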;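 further: 0% = median of neutral control wells and 100% = median of positive control wells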
# An asterisk follows results filed as active; u = inconclusive; x = no result shown; + = active, no number. Only some compounds are listed: those with a hit (about 5.9% of all), similar ones and a draw of the others.
SMILES,T cruzi growth-1,Pf Dd2 growth,KDM4C inh,IDH1 mut inh,T cruzi growth-2,T cruzi growth-3,3T3 cytotox,NIH3T3 tox 2
COc1ccc(NC(=O)Nc2ccc3c(c2)C(=O)N([C@@H](C)CO)C[C@H](C)[C@H](CN(C)Cc2ccc4c(c2)OCO4)OCCCC[C@@H](C)O3)cc1,102.8*,-66.6,-0.1,0.6,103.1*,53.8,0.3,7.7
O=S(=O)(c1ccccc1F)N1CCCCN2[C@H](CO)[C@@H](c3ccc(-c4cccnc4)cc3)[C@@H]2C1,93.9,30.8,0.5,x,x,x,x,x
Cn1cnc(S(=O)(=O)N2CCCCN3[C@@H](CO)[C@H](c4ccc(C#CC5CCCC5)cc4)[C@@H]3C2)c1,105.6*,-38.5,0.8,x,72.0,-18.4,29.1,100.5*
CCN1[C@@H]2Cn3c(ccc(C4=CCCCC4)c3=O)[C@H]1[C@@H](C(=O)NCCc1ccncc1)[C@@H]2CO,98.5*,0.4,1.3,x,-20.2,0.3,-26.7,-26.5
Cc1ccc(S(=O)(=O)N(C)C[C@@H]2OCCCC[C@@H](C)Oc3ccc(NS(=O)(=O)c4ccc(F)cc4)cc3C(=O)N([C@@H](C)CO)C[C@@H]2C)cc1,101.6*,-76.0,0.5,0.4,105.1*,89.7,-27.2,11.9
CO[C@H]1CN(C)C(=O)c2cc(NS(=O)(=O)c3cccc(F)c3)ccc2OC[C@H](C)N(Cc2cc(F)ccc2F)C[C@@H]1C,111.8*,-41.3,-1.4,0.3,104.7*,92.5,-34.1,-26.5
N#C[C@H]1[C@@H](c2ccc(C3=CCCCC3)cc2)[C@@H](CO)N1S(=O)(=O)c1cccc(F)c1,104.5*,-15.3,-1.8,x,101.2*,86.2,44.5*,65.4*
O=C(CSc1nc2ccccc2s1)Nc1ccccc1N1CCOCC1,x,x,x,-0.2,x,x,x,x
CC(C)(C)c1ccc(OCC(=O)Nc2cccnc2)c(Br)c1,x,x,x,0.0,x,x,x,x
COCC(=O)NC[C@@H]1[C@H](c2ccc(C3=CCCC3)cc2)[C@H](CO)N1C(C)=O,115.7*,-8.5,1.5,x,95.9*,0.7,3.3,-9.2
C[C@@H]1CCCCO[C@H](CN(C)C(=O)Nc2ccccc2)[C@@H](C)CN([C@H](C)CO)C(=O)c2cc(NC(=O)C3CCCCC3)ccc2O1,55.9,-10.5,0.2,0.3,x,x,x,x
COc1ccc(CN(C)C[C@@H]2Oc3c(NC(=O)Nc4ccc(OC)cc4)cccc3C(=O)N([C@H](C)CO)C[C@H]2C)cc1,-8.8,-0.7,0.0,-2.9,x,x,x,x
C[C@@H]1CN([C@H](C)CO)C(=O)c2cc(NS(=O)(=O)c3cccs3)ccc2O[C@H]1CN(C)Cc1ccc(C(=O)Nc2ccccc2N)cc1,92.5,-45.8,-1.3,0.0,x,x,x,x
N#C[C@H]1[C@@H](c2ccc(C#Cc3cccc(F)c3)cc2)[C@@H](CO)N1C(=O)C1CCC1,x,-41.9,-9.6,x,x,x,x,x
COc1ccc(NC(=O)Nc2ccc3c(c2)C(=O)N([C@@H](C)CO)C[C@H](C)[C@@H](CN(C)S(=O)(=O)c2ccc(C)cc2)OCCCC[C@@H](C)O3)cc1,97.5*,-83.2*,0.2,-0.5,111.1*,51.6,-18.5,8.1
CN1CCN(C(=O)[C@H]2[C@H](CO)[C@H]3Cn4c(cccc4=O)[C@@H]2N3Cc2ccncc2)CC1,+,x,1.2,x,-17.4,-2.2,-2.6,-13.7
COc1ccc(-c2ccc([C@@H]3[C@H](C#N)N(C(=O)C4CC4)[C@H]3CO)cc2)cc1,57.6,-11.9,0.9,x,x,x,x,x
C[C@H](CO)N1C[C@H](C)[C@H](CN(C)Cc2ccc(C(F)(F)F)cc2)OCc2cn(nn2)CCCC1=O,u,-17.4,1.4,1.7,63.7,-7.9,0.7,4.5
COCC#Cc1ccc2c(c1)O[C@@H](CN(C)Cc1ccccc1)[C@H](C)CN([C@@H](C)CO)S2(=O)=O,101.0*,-70.2,-4.0,-2.3,84.7,64.3,51.6*,99.4*
OC[C@H]1[C@H](c2ccc(C#Cc3ccccc3F)cc2)[C@H]2CN(CC3CCOCC3)CCCCN21,66.4,-2.6,-1.5,x,x,x,x,x
COc1ccc(S(=O)(=O)N(C)C[C@H]2Oc3ccc(NC(=O)Cc4cn(C)c5ccccc45)cc3C(=O)N([C@@H](C)CO)C[C@H]2C)cc1,98.8*,5.7,1.4,-6.4,108.2*,28.6,9.3,61.4*
CCn1c(SCC(=O)Nc2ccc(Br)cc2C)nnc1-c1ccccc1F,x,x,x,-0.5,x,x,x,x
CC(C)CC#Cc1ccc2c(c1)O[C@@H](CN(C)C(=O)NC1CCCC1)[C@H](C)CN([C@H](C)CO)S2(=O)=O,122.9*,-33.5,6.8,-0.2,109.0*,73.4,6.9,94.3*
CCC(=O)N1CCC2(CC1)CN(CC1CCCCC1)[C@H](CO)c1c2c2ccc(OC)cc2n1C,x,41.7,x,x,x,x,x,x
C/C=C/c1ccc2c(c1)O[C@@H](CN(C)S(=O)(=O)c1ccccc1)[C@@H](C)CN([C@@H](C)CO)S2(=O)=O,65.4,-35.7,-2.0,-23.4,x,x,x,x
SMILES,T cruzi growth-1,Pf Dd2 growth,KDM4C inh,IDH1 mut inh,T cruzi growth-2,T cruzi growth-3,3T3 cytotox,NIH3T3 tox 2
COc1cc(O)c2c(c1)CCc1cc(OC)c(OC)cc1-2,x,x,x,-0.5,x,x,x,x
CC(C)CC#Cc1ccc2c(c1)O[C@@H](CN(C)C(=O)NC(C)C)[C@H](C)CN([C@H](C)CO)S2(=O)=O,50.5,-15.3,-4.0,6.5,x,x,x,x
OC[C@H]1Nc2ccc(-c3ccccc3)cc2[C@H]2[C@@H]1CCN2Cc1ccc(F)cc1,103.5*,-76.4,0.9,x,98.8*,113.1*,25.9,104.6*
Cc1ccc(S(=O)(=O)N(C)C[C@H]2OCCCC[C@@H](C)Oc3ccc(NC(=O)Cc4ccccc4)cc3C(=O)N([C@@H](C)CO)C[C@@H]2C)cc1,112.0*,-76.7,-0.7,0.8,105.8*,88.3,26.4,49.2*
Cc1ccc(S(=O)(=O)N(C)C[C@@H]2OCCCC[C@@H](C)Oc3ccc(NC(=O)c4ccccc4)cc3C(=O)N([C@@H](C)CO)C[C@H]2C)cc1,100.1*,-81.2*,-0.4,4.1,107.8*,22.5,33.1,30.9*
COc1ccc(Cl)cc1NC(=O)CSc1nnc(-c2cc3cc(Br)ccc3o2)n1C,x,x,x,0.5,x,x,x,x
Cc1ccc(NS(=O)(=O)c2cccc(C(=O)Nc3ccccc3C(=O)O)c2)cc1C,x,x,x,-1.2,x,x,x,x
C[C@@H]1CCCCO[C@@H](CN(C)Cc2ccc3c(c2)OCO3)[C@@H](C)CN([C@@H](C)CO)C(=O)c2cc(NS(=O)(=O)c3ccc(F)cc3)ccc2O1,114.6*,-36.4,-0.1,x,101.8*,49.8,25.5,93.6*
C[C@H]1CN([C@@H](C)CO)S(=O)(=O)c2ccc(C#CCN(C)C)cc2O[C@@H]1CN(C)Cc1ccc2c(c1)OCO2,106.9*,-37.2,6.2,0.5,107.0*,88.1,29.1,105.5*
Cc1noc(C)c1S(=O)(=O)N(C)C[C@H]1OCCCC[C@@H](C)Oc2ccc(NC(=O)Nc3ccc4c(c3)OCO4)cc2C(=O)N([C@H](C)CO)C[C@@H]1C,103.2*,0.0,0.7,0.1,u,13.2,26.0,45.5*
COc1ccc(S(=O)(=O)Nc2ccc3c(c2)C(=O)N([C@H](C)CO)C[C@@H](C)[C@H](CN(C)S(=O)(=O)c2ccc(OC)cc2)OCCCC[C@H](C)O3)cc1,99.8*,-73.8,-0.5,0.3,107.4*,61.5,17.6,4.7
Cn1cnc(S(=O)(=O)N2CC[C@@H]3[C@@H](CO)Nc4ccc(-c5ccc(F)cc5)cc4[C@@H]32)c1,u,-68.8,1.1,x,105.2*,75.0,-26.4,-6.8
